Assay results reported in ChEMBL document CHEMBL4138082 (Eur J Med Chem, 2017).

How the values were obtained:
PC-3 = experiment: Antiproliferative activity against human PC3 cells after 72 hrs by MTT assay; format: functional, cell-based; details: PC-3, 72 h
Summary of the method: (§1)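 MTT assay. Cells were seeded and grown 24 h at 37 °C in 5% CO2, then exposed to compound or left untreated for 72 h. MTT (5 mg/mL stock) was added for 4 h and the formazan dissolved in DMSO. OD was read at 570 nm. IC50 is the concentration giving 50% growth inhibition, reported as mean ± SD of three independent experiments. Vehicle reference was 0.1% DMSO.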

HT-29 = experiment: Antiproliferative activity against human HT-29 cells after 72 hrs by MTT assay; format: functional, cell-based; details: HT-29, 72 h; summary of the method: as §1
HepG2 = experiment: Antiproliferative activity against human HepG2 cells after 72 hrs by MTT assay; format: functional, cell-based; details: HepG2, 72 h; summary of the method: as §1
L02 = experiment: Cytotoxicity against human L02 cells assessed as reduction in cell viability after 72 hrs by MTT assay; format: cell-based; details: L02, 72 h; summary of the method: as §1
[1] = Selectivity index, ratio of IC50 for human L02 cells to IC50 for human HepG2 cells; format: toxicity; details: L02 cells and HepG2 cells, read-out: Ratio IC50
Summary of the method: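 MTT assay: cells grown 24 h at 37 °C, 5% CO2, then exposed 72 h; MTT (5 mg/mL) added for 4 h, formazan dissolved in DMSO, OD read at 570 nm. Vehicle 0.1% DMSO. Three independent experiments.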

[2] = Drug metabolism in human HepG2 cells assessed as NO release by measuring nitrite formation at 100 uM after 1 hr by Griess assay; format: ADME, cell-based; details: hepg2, 1 h
Summary of the method: (§2)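 HepG-2 or L-02 cells were exposed to 100 µM of each compound for 60 min and then harvested. Lysates were mixed with Griess reagent for 10 min at 37 °C and absorbance was read at 550 nm. NO release is expressed as nitrite, reported as mean ± SD of three independent experiments.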

[3] = Drug metabolism in human L02 cells assessed as NO release by measuring nitrite formation at 100 uM after 1 hr by Griess assay; format: ADME, cell-based; details: l02, 1 h; summary of the method: as §2

| Compound | IC50 (PC-3) [nM] | IC50 (HT-29) [nM] | IC50 (HepG2) [nM] | IC50 (L02) [nM] | selectivity ratio [1] | Drug metabolism [2] [µM] | Drug metabolism [3] [µM] |
| --- | --- | --- | --- | --- | --- | --- | --- |
| C[C@H]1CCC/C=C/[C@@H]2C[C@H](OC(=O)CCC(=O)OCCCOc3no[n+]([O-])c3S(=O)(=O)c3ccccc3)C[C@H]2[C@H](OC(=O)CCC(=O)OCCCOc2no[n+]([O-])c2S(=O)(=O)c2ccccc2)/C=C/C(=O)O1 | 120 | 1200 | 840 | 7200 | 9 | – | – |
| C[C@H]1CCC/C=C/[C@@H]2C[C@H](OC(=O)CCC(=O)OCCCOc3no[n+]([O-])c3S(=O)(=O)c3ccccc3)C[C@H]2[C@H](O)/C=C/C(=O)O1 | 730 | 910 | 1300 | 7800 | 6 | – | – |
| O=C(O)c1ccccc1C(=O)OCCCOc1no[n+]([O-])c1S(=O)(=O)c1ccccc1 | 4900 | > 10000 | > 10000 | 40000 | – | – | – |
| C[C@H]1CCC/C=C/[C@@H]2C[C@H](OC(=O)CCCC(=O)OCCCOc3no[n+]([O-])c3S(=O)(=O)c3ccccc3)C[C@H]2[C@H](O)/C=C/C(=O)O1 | 160 | 1600 | 750 | 6700 | 9 | – | – |
| C[C@H]1CCC/C=C/[C@@H]2C[C@H](OC(=O)c3ccccc3C(=O)OCCOc3no[n+]([O-])c3S(=O)(=O)c3ccccc3)C[C@H]2[C@H](O)/C=C/C(=O)O1 | 64 | 280 | 540 | 5900 | 11 | – | – |
| C[C@H]1CCC/C=C/[C@@H]2C[C@H](OC(=O)CCC(=O)O)C[C@H]2[C@H](O)/C=C/C(=O)O1 | 1600 | 6300 | 1600 | 9500 | 6 | – | – |
| C[C@H]1CCC/C=C/[C@@H]2C[C@H](O)C[C@H]2[C@H](OC(=O)CCC(=O)OCCOc2no[n+]([O-])c2S(=O)(=O)c2ccccc2)/C=C/C(=O)O1 | 120 | 230 | 510 | 5000 | 10 | – | – |
| C[C@H]1CCC/C=C/[C@@H]2C[C@H](O)C[C@H]2[C@H](OC(=O)CCC(=O)OCCCOc2no[n+]([O-])c2S(=O)(=O)c2ccccc2)/C=C/C(=O)O1 | 250 | 790 | 730 | 6900 | 9 | – | – |
| C[C@H]1CCC/C=C/[C@@H]2C[C@H](O)C[C@H]2[C@H](OC(=O)c2ccccc2C(=O)OCCCOc2no[n+]([O-])c2S(=O)(=O)c2ccccc2)/C=C/C(=O)O1 | 150 | 860 | 620 | 5900 | 10 | – | – |
| C[C@H]1CCC/C=C/[C@@H]2C[C@H](OC(=O)CCCC(=O)OCCCOc3no[n+]([O-])c3S(=O)(=O)c3ccccc3)C[C@H]2[C@H](OC(=O)CCCC(=O)OCCCOc2no[n+]([O-])c2S(=O)(=O)c2ccccc2)/C=C/C(=O)O1 | 83 | 620 | 380 | 5100 | 13 | 92.3 | 23.4 |
| C[C@H]1CCC/C=C/[C@@H]2C[C@H](OC(=O)c3ccccc3C(=O)OCCOc3no[n+]([O-])c3S(=O)(=O)c3ccccc3)C[C@H]2[C@H](OC(=O)c2ccccc2C(=O)OCCOc2no[n+]([O-])c2S(=O)(=O)c2ccccc2)/C=C/C(=O)O1 | 130 | 230 | 550 | 6200 | 11 | 89.3 | 20.6 |
| C[C@H]1CCC/C=C/[C@@H]2C[C@H](O)C[C@H]2[C@H](OC(=O)CCCC(=O)OCCCOc2no[n+]([O-])c2S(=O)(=O)c2ccccc2)/C=C/C(=O)O1 | 95 | 5700 | 1800 | 6700 | 4 | – | – |
| C[C@H]1CCC/C=C/[C@@H]2C[C@H](O)C[C@H]2[C@H](OC(=O)c2ccccc2C(=O)OCCOc2no[n+]([O-])c2S(=O)(=O)c2ccccc2)/C=C/C(=O)O1 | 110 | 400 | 820 | 5700 | 7 | – | – |
| C[C@H]1CCC/C=C/[C@@H]2C[C@H](OC(=O)c3ccccc3C(=O)OCCCOc3no[n+]([O-])c3S(=O)(=O)c3ccccc3)C[C@H]2[C@H](OC(=O)c2ccccc2C(=O)OCCCOc2no[n+]([O-])c2S(=O)(=O)c2ccccc2)/C=C/C(=O)O1 | 1300 | 4400 | 4000 | 9800 | 2 | – | – |
| O=C(O)CCC(=O)OCCCOc1no[n+]([O-])c1S(=O)(=O)c1ccccc1 | > 10000 | > 10000 | 6400 | 29000 | 5 | – | – |
| O=c1[nH]cc(F)c(=O)[nH]1 [FLUOROURACIL] | – | 4900 | – | – | – | – | – |
| C[C@H]1CCC/C=C/[C@@H]2C[C@H](O)C[C@H]2[C@H](O)/C=C/C(=O)O1 [BREFELDIN A] | 68 | 160 | 350 | < 0.4 | – | – | – |
| C[C@H]1CCC/C=C/[C@@H]2C[C@H](OC(=O)CCC(=O)OCCOc3no[n+]([O-])c3S(=O)(=O)c3ccccc3)C[C@H]2[C@H](O)/C=C/C(=O)O1 | 140 | 460 | 910 | 5200 | 6 | – | – |
| C[C@H]1CCC/C=C/[C@@H]2C[C@H](OC(=O)CCCC(=O)OCCOc3no[n+]([O-])c3S(=O)(=O)c3ccccc3)C[C@H]2[C@H](O)/C=C/C(=O)O1 | 59 | 180 | 820 | 5100 | 6 | 65.2 | 14.6 |
| O=C(O)c1ccccc1C(=O)OCCOc1no[n+]([O-])c1S(=O)(=O)c1ccccc1 | 9900 | > 10000 | > 10000 | 37000 | – | – | – |
| C[C@H]1CCC/C=C/[C@@H]2C[C@H](OC(=O)c3ccccc3C(=O)OCCCOc3no[n+]([O-])c3S(=O)(=O)c3ccccc3)C[C@H]2[C@H](O)/C=C/C(=O)O1 | 95 | 300 | 620 | 5400 | 9 | – | – |
| C[C@H]1CCC/C=C/[C@@H]2C[C@H](OC(=O)CCC(=O)OCCOc3no[n+]([O-])c3S(=O)(=O)c3ccccc3)C[C@H]2[C@H](OC(=O)CCC(=O)OCCOc2no[n+]([O-])c2S(=O)(=O)c2ccccc2)/C=C/C(=O)O1 | 56 | 220 | 510 | 5900 | 12 | 98.4 | 19.5 |
| O=C(O)CCCC(=O)OCCCOc1no[n+]([O-])c1S(=O)(=O)c1ccccc1 | 3300 | > 10000 | > 10000 | 35000 | – | – | – |
| O=C(O)CCC(=O)OCCOc1no[n+]([O-])c1S(=O)(=O)c1ccccc1 | 3800 | > 10000 | > 10000 | 36000 | – | – | – |
| C[C@H]1CCC/C=C/[C@@H]2C[C@H](O)C[C@H]2[C@H](OC(=O)CCCC(=O)OCCOc2no[n+]([O-])c2S(=O)(=O)c2ccccc2)/C=C/C(=O)O1 | 46 | 280 | 410 | 5100 | 12 | 68.5 | 13.9 |
| O=C(O)CCCC(=O)OCCOc1no[n+]([O-])c1S(=O)(=O)c1ccccc1 | 5100 | > 10000 | 4000 | 32000 | 8 | – | – |
